Bioassay records (PubChem)
SENP8 block-1: inhibitors of human SENP8 protease; Q96LD8; recombinant SENP8, Nedd8 substrate fluorescence; inhibition, % at 20 µM; 360,000 compounds, 0.64% hits; AID 602440; in the data active = inhibition mostly above about 40%, no sharp cut-off; inactive = mostly below about 27%
Target sequence (Q96LD8 whole entry, looked up): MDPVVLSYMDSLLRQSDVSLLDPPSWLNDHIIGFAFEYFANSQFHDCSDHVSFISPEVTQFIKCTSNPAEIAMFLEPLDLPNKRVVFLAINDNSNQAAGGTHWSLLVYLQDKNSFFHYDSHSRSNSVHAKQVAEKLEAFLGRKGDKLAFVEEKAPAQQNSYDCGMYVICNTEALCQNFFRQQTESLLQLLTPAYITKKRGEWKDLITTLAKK
HSP90 inh: HSP90 refolding inhibition in rabbit reticulocyte lysate | luciferase refolding luminescence, 3 h | inhibition, % at 5.6 µM | 290,000 compounds, 0.91% hits;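 active = inhibition above the screen-wide mean plus 3 SD, computed separately per campaign, cut at about 16% in these data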;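 note: 0% = DMSO wells and 100% = 60 µM geldanamycin wells; inhibitors lower the luminescence because luciferase stays unfolded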
SENP6 inh: blocks the human protease SENP6; inhibition, % at 10 µM; Recombinant SENP6 catalytic domain, aminoluciferin luminescence; 330,000 compounds, 1.8% hits;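 active = inhibition above about 50% at the single tested dose, limit read from the data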;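 note: plate controls were DMSO wells with enzyme for no effect and DMSO wells lacking enzyme for full effect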
SENP8 block-2: SENP8 protease inhibition; Q96LD8; purified SENP8, Z-RLRGG-aminoluciferin cleavage, luminescence; inhibition, % at 10 µM; 330,000 compounds, 1.2% hits; in the data active = inhibition above about 50%
SENP1 FRET inh: SENP1 (human) catalytic domain inhibition | AID 624204 | recombinant SENP1 catalytic domain, CyPet-SUMO1-YPet FRET cleavage | inhibition, % at 10 µM | Q9P0U3 | 360,000 compounds, 0.21% hits;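 active = inhibition at least 30% at 10 µM, raw YFP signal under a set limit, fluorescence ratio 0.5 to 1.5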;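 note: 0% = enzyme with DMSO and 100% = no enzyme wells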
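system = hSENP1 catalytic domain, recombinant | reagent = SFCypet-SUMO1-SFYpet substrate at 25 nM | doses = one dose per compound, 10 µM, 0.5% DMSO | incubation = enzyme reaction for 50 min at room temperature, dark | measured by = FRET, CFP and YFP emission | controls = no-enzyme low, enzyme-DMSO high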
SENP7 inh: SENP7 protease inhibition; inhibition, % at 5 µM; 330,000 compounds, 1.5% hits; recombinant SENP7, Z-RLRGG-aminoluciferin luminescence, 40 min; AID 434973;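 active = inhibition above about 50% at the single test dose, limit read from the data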;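 note: plate controls were DMSO with enzyme for no effect and no enzyme buffer wells for full effect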
Target sequence (Q9BQF6 706-1050 limits assumed): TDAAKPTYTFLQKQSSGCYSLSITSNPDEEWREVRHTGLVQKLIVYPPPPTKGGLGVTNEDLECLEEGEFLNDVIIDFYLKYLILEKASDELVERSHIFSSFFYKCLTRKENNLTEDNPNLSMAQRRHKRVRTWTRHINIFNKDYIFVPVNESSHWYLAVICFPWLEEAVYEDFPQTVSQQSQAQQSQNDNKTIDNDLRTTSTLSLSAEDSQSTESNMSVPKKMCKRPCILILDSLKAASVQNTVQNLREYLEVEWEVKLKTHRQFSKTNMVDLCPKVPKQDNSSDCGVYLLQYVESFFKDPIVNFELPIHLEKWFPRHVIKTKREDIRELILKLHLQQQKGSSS
SENP8 confirm: human SENP8 inhibition, confirmed | shares compounds with SENP7 inh | Recombinant SENP8, Z-RLRGG-aminoluciferin luminescence, 60 min | inhibition, % at 12.5 µM | 6,200 compounds, 40% hits | AID 488912;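 active = mean inhibition across replicates above about 50%, limit read from the data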
SENP6 confirm: confirmation of human SENP6 protease inhibitors; 6,200 compounds, 58% hits; inhibition, % at 12.5 µM; shares compounds with SENP7 inh; recombinant SENP6, Z-RLRGG-aminoluciferin luminescence
SENP7 confirm: confirmation of human SENP7 protease inhibitors | shares compounds with SENP7 inh | recombinant SENP7, Z-RLRGG-aminoluciferin luminescence, 40 min | inhibition, % at 12.5 µM | 6,200 compounds, 69% hits | AID 488917
Casp3 select: selectivity test for SENP inhibitors: human caspase-3 inhibition; inhibition, % at 12.5 µM; purified caspase-3, Z-DEVD-aminoluciferin luminescence, 60 min; 6,200 compounds, 60% hits; shares compounds with SENP7 inh;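 active = mean inhibition above about 50%, limit read from the data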;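 note: plate controls were enzyme with DMSO for no effect and wells without caspase-3 for full effect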
SENP luc ctr: luminescence interference (SENP counter-screen) | 6,200 compounds, 39% hits | shares compounds with SENP7 inh | Pre-incubated SENP8/Z-RLRGG-aminoluciferin, luciferase luminescence interference | inhibition, % at 12.5 µM;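 active = mean inhibition above about 50% when retested at one dose, limit read from the data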;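 note: plate controls were DMSO wells with completed reaction for no effect and substrate without enzyme for full effect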
* hit, by the source's call; i = inactive; nt = no result given. An excerpt weighted towards active compounds, which were near 2.9% of everything screened.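 Rule for the calls, unless noted: active = mean inhibition above about 50% in the one-dose retest (limit read from the data); inactive = the rest.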

SMILES	SENP8 block-1	HSP90 inh	SENP6 inh	SENP8 block-2	SENP1 FRET inh	SENP7 inh	SENP8 confirm	SENP6 confirm	SENP7 confirm	Casp3 select	SENP luc ctr
CCC1CSC(Nc2ccc(C(=O)/C=C/c3cccc(C)c3)cc2)=N1 (stereo not given)	-109	0	54*	-1	-2	4	-15	-15	-22	-5	0
CCCN(CC(=O)Nc1ccccc1C)C(=O)c1ccc(N2CCCC(C)C2)c([N+](=O)[O-])c1 (stereo not given)	14	nt	nt	nt	1	nt	nt	nt	nt	nt	nt
CC(C)(C)NC(=O)CSc1nnc(NC(=O)c2ccccc2Cl)s1	-3	-8	-6	0	1	1	nt	nt	nt	nt	nt
CCOC(=O)C1CCCN(C(=O)c2ccc(F)c(C)c2)CC1 (stereo not given)	20	nt	nt	nt	2	nt	nt	nt	nt	nt	nt
N#C/C(=C\c1ccc(OCc2ccc(Cl)cc2)cc1)C(=O)Nc1cccc(C(=O)O)c1	13	-4	-6	-4	-1	-10	nt	nt	nt	nt	nt
Clc1nccnc1N/N=C/c1ccc(Br)cc1	-204	1	96*	94*	0	98*	97*	98*	102*	97*	96*
COc1ccc(C(=O)CCc2ccccc2)c(O)c1	1	nt	18	5	2	5	nt	nt	nt	nt	nt
Cc1ccccc1C(=O)/C(C#N)=N/Nc1c(C)n(C)n(-c2ccccc2)c1=O	24	-6	nt	nt	1	nt	nt	nt	nt	nt	nt
N/C(=N\OC(=O)CCCc1ccccc1)c1ccccn1	4	-1	50*	12	2	37	28	28	73*	73*	54*
N/C(=N\OC(=O)c1ccco1)c1ccc(Cl)cc1	5	2	94*	79*	2	88*	23	12	30	38	30
Cc1ccc(C(=O)c2c3ccc(N)cc3nn2CCC(N)=O)cc1	-72	4	57*	26	-13	21	14	29	-5	0	-3
CCN(CC(=O)Nc1c(F)cccc1F)C(=O)C1(c2ccccc2)CC1	3	-3	-5	-5	-1	-2	nt	nt	nt	nt	nt
COc1cccc(NC(=O)Nc2nccc(C)n2)c1	1	2	58*	31	3	55*	30	32	71*	76*	34
Cc1ccc(O)c(-c2cc(-c3ccc(F)cc3)no2)c1	-314	-3	77*	57*	0	81*	24	68*	56*	68*	4
CCNC(=O)C1CCCN(C(=O)c2ccc(C(F)(F)F)cc2)CC1 (stereo not given)	14	nt	nt	nt	5	nt	nt	nt	nt	nt	nt
CN(C(=O)CN1CCN(c2cc(-c3cccc4oc5ccccc5c34)ncn2)CC1)c1ccccc1	13	nt	nt	nt	3	nt	nt	nt	nt	nt	nt
Nn1c(-c2cccs2)nc2sc3c(c2c1=O)CCCC3	-409	-1	90*	71*	-10	59*	31	70*	90*	60*	27
CCOc1ccc(N/C=C/C(=O)c2ccc3ccccc3c2)c([N+](=O)[O-])c1	25	-1	-18	-3	17	-8	nt	nt	nt	nt	nt
Clc1cccc(-c2ccc(-c3nc4ccccn4c3NCc3ccccc3)cc2)c1	i	nt	0	65*	-31	53*	36	49	71*	43	8
O=C(/C=C/c1ccco1)Nc1ccc(N2CCCC2)cc1	28	-3	63*	43	-4	68*	39	32	57*	21	27
Cc1cccc(CN2CCN(C3CN(CCc4ccccc4)S(=O)(=O)C3)CC2)c1 (stereo not given)	9	nt	nt	nt	-1	nt	nt	nt	nt	nt	nt
Fc1ccc(Cn2ccc(-c3cnc(-c4ccccc4)s3)n2)cc1	-491	-3	12	-8	1	21	nt	nt	nt	nt	nt
N#C/C(=C\c1ccc(O)cc1)c1nc2ccccc2o1	-83	-1	84*	74*	-45	63*	81*	80*	93*	62*	74*
O=C(Nc1ccc(-c2nc3cc(Cl)ccc3o2)cc1)C1CCCO1 (stereo not given)	-266	-3	30	10	-1	70*	12	18	42	42	10
CCOc1ccc(C(=O)Nc2cc(C)on2)cc1	10	6	47	13	4	54*	-24	17	57*	74*	-6
SMILES	SENP8 block-1	HSP90 inh	SENP6 inh	SENP8 block-2	SENP1 FRET inh	SENP7 inh	SENP8 confirm	SENP6 confirm	SENP7 confirm	Casp3 select	SENP luc ctr
COc1ccc(/C=C/c2nc3ccccc3n2C)cc1	-433	40*	101*	96*	2	101*	100*	101*	103*	99*	97*
Cc1ccc2nc(N3CCN(c4ccccc4F)CC3)c(C=O)c(=O)n2c1	11	-5	1	0	-4	-1	nt	nt	nt	nt	nt
O=c1[nH]ncc(N/N=C\c2ccc(O)cc2O)c1Cl	-161	4	69*	63*	1	65*	66*	64*	87*	81*	62*
O=C(c1cc(-c2ccccc2O)on1)N1CCCCCC1	7	3	5	10	1	-8	nt	nt	nt	nt	nt
COC(=O)c1ccc(-c2nc3ccccc3[nH]2)cc1	-427	10	88*	85*	3	95*	93*	93*	100*	96*	91*
COc1ccc(OC)c2c1sc(=NC(=O)C(C)(C)C)n2C	-24	-1	-4	-13	2	-10	nt	nt	nt	nt	nt
CCC(C)n1c(NC(=O)c2ccccc2)c(C#N)c2nc3ccccc3nc21 (stereo not given)	i	15	90*	66*	-23	44	29	69*	46	3	0
CC1CCN(CCCNC(=O)c2coc3nc4ccccc4nc23)CC1	-422	2	86*	64*	-65	41	76*	70*	86*	88*	74*
CCOc1ccc2nc(NC(=O)c3ccccn3)sc2c1	-91	7	97*	94*	2	98*	41	78*	85*	87*	26
O=C(CN(C(=O)c1ccc2c(c1)OCCO2)c1ccccc1)NCC1CCCO1 (stereo not given)	-2	2	-8	-6	1	-2	nt	nt	nt	nt	nt
COc1cc(S(=O)(=O)Nc2cccc(C)c2)ccc1N=Cc1c(C)[nH]n(-c2ccccc2)c1=O	nt	-2	0	7	nt	2	nt	nt	nt	nt	nt
CC1CCCN(CCCCOc2cccc(Br)c2)C1 (stereo not given)	5	-4	-14	-13	1	2	nt	nt	nt	nt	nt
Cc1c(NS(=O)(=O)c2cc(C(=O)N(C)Cc3ccccc3)ccc2Cl)c(=O)n(-c2ccccc2)n1C	-11	nt	13	2	-2	-6	nt	nt	nt	nt	nt
Cc1ccc(C(=O)c2coc3ccc(OCC(=O)O)cc23)cc1	19	1	66*	33	0	29	47	43	77*	78*	66*
